In the library only some 3.8% were active in any assay of this set; here they are far more common.
rCAG RNA binder = binders of r(CAG) RNA repeats, primary screen, biochemical, fluorescence; r(CAG) RNA repeat, TO-PRO-1 dye displacement fluorescence; inhibition, % at 3 µM; actives 1.3% (n = 370,000);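 active = inhibition above the plate cutoff, the mean of all test compounds on that plate plus 3 SD, cut at about 35% in these data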;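 also: 0% = DMSO alone and 100% = 100 µM mitoxantrone as full dye displacement; higher means more dye released from RNA so lower well fluorescence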
MPTP inh = mitochondrial permeability transition pore inhibitors, primary screen, biochemical, isolated mouse mitochondria, absorbance | Ca2+ swelling absorbance, 30 min | inhibition, % at 10 µM | actives 1.4% (n = 360,000);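 active = inhibition of 50% or more, scaled per plate between neutral and stimulator controls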;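 also: 0% = DMSO wells given calcium and 100% = 1 mM EGTA wells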
V-ATPase pHluor = regulators of yeast V-ATPase proton pumping, primary screen, pHLuorin cytosolic pH fluorescence. S. cerevisiae. response, % at 10 µM. actives 0.37% (n = 350,000); in the data active = response mostly above about 7.3%, no sharp cut-off; inactive = mostly below about 5.4%; also: actives read high
Beta2AR agonist = beta2AR agonists driving receptor internalization, primary screen, cell-based, FAP fluorogen, flow cytometry. Beta-2 adrenergic receptor (Homo sapiens), P07550. Am2.2-beta2AR cells. response, % (concentration not given with the values). actives 0.43% (n = 340,000). AID 504454, 2011;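 active = response above a set limit, near 3 SD of response in nonfluorescent compounds, cut at about 42% in these data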
Target sequence (P07550 whole entry, looked up): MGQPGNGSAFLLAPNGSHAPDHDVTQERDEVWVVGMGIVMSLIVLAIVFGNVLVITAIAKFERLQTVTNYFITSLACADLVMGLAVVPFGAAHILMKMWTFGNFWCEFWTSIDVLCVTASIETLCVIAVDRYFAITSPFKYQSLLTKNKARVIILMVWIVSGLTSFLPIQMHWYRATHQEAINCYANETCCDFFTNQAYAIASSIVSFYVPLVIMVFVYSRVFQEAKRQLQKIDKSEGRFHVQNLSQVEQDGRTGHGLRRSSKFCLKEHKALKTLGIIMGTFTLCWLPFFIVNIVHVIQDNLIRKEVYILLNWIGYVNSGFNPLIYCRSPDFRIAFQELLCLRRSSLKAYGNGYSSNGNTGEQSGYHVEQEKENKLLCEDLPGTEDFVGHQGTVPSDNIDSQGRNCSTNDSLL
T cell modulator = modulators of CD8 T cell-vesicle binding, primary screen, mouse 2C CD8+ T cells, flow cytometry; 2C CD8+ T cell-vesicle binding; hits give low values; response (vesicle binding), % at 7 µM; actives 0.068% (n = 330,000); AID 2052, 2009;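 active = response, share of CD8 T cells binding vesicles, and their 90th percentile fluorescence all below set limits, cut at about 80% in these data, passing the limit was not always enough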;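 also: values below 100% mean blocked vesicle binding to the CD8+ T cells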
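Material: 2C TCR transgenic mouse naive CD8+ T cells, MACS-purified. Also added: QL9-charged Drosophila Ld/ICAM-1/B7-1 vesicles. Timing: binding 1.5 h at 37 °C. Measured by: high-throughput flow cytometry with anti-B7-1 and anti-CD8 staining. Read-out: percent CD8+ FL2 mean versus row control. Controls: Unloaded micro-vesicles (low), QL9 vesicles with 0.7% DMSO (high).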
Exocytosis inh = LAMP-1 surface exposure blockers, TALL-104 cells – cell-based, flow cytometry, MLPCN library, primary screen | TALL-104 LAMP-1 surface exposure; cells stimulated with thapsigargin and PMA | inhibition, % at 10 µM | actives 0.66% (n = 360,000);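 active = inhibition above about 55%, limit read from the data; inconclusive = no clear call, values can overlap the other calls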
rCAG binder conf = small molecules binding CAG repeat RNA – biochemical, fluorescence, confirmation | r(CAG) RNA repeat, TO-PRO-1 dye displacement fluorescence | shares compounds with rCAG RNA binder | actives 70% (n = 4,300) | inhibition, % at 3 µM;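 active = inhibition above a per-plate cutoff, the mean inhibition of sample wells plus 3 SD, cut at about 35% in these data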;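 also: loss of TO-PRO-1 fluorescence as compound displaces dye from 1x1 AA loop RNA; 0% = DMSO only wells and 100% = 100 µM mitoxantrone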
dCAG dye counter = displacement of TO-PRO-1 from CAG DNA duplex, counter-screen for rCAG RNA repeat binder project, biochemical, fluorescence, TO-PRO-1 dye, d(CAG) DNA oligo; actives 94% (n = 4,300); shares compounds with rCAG RNA binder; AID 652068, 2013; inhibition, % at 3 µM; d(CAG) DNA oligo TO-PRO-1 dye displacement;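 active = inhibition above its plate's cutoff, the mean test-well inhibition plus 3 SD, cut at about 4.8% in these data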;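 also: 0% = DNA dye mix with DMSO and 100% = 100 µM mitoxantrone; hits displace the dye from DNA and so lower well fluorescence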
dCAG dye DR = inhibitors of DNA CAG/GTC TO-PRO-1 complex, dose response, counter-screen for rCAG RNA repeat binder project, biochemical, fluorescence, TO-PRO-1 dye. shares compounds with rCAG RNA binder. actives 20% (n = 250). AID 686960, 2013. DNA CAG/GTC duplex TO-PRO-1 dye displacement fluorescence. IC50, µM; in the data active = IC50 below about 10 µM
* hit, by the source's call; i = inactive; ? = inconclusive; . = not tested or not shown.

SMILES	rCAG RNA binder	MPTP inh	V-ATPase pHluor	Beta2AR agonist	T cell modulator	Exocytosis inh	rCAG binder conf	dCAG dye counter	others
COc1ccc(C(=O)Nc2ccc(S(=O)(=O)Nc3onc(C)c3C)cc2)c(OC)c1	41*	-1	-2	8	268	-6	20	4
O=C(O)c1ccc(-n2c(O)c(C=C3N=c4ccccc4=N3)sc2=S)cc1	80*	8	-4	0	107	23	62*	24*
COCC(C)NC(=O)c1cc2cccc([N+](=O)[O-])c2[nH]1 (stereo not drawn)	3	1	0	4	683	-2	.	.
O=C(NCCc1ccc(Cl)cc1)c1ccc2c(=O)[nH]c3c(C(=O)NCC4CCCO4)sc(=S)n3c2c1 (stereo not drawn)	44*	.	.	.	.	.	85*	70*
COc1cccc(NC(=O)Nc2c(-c3ccc(C(F)(F)F)cc3)nc3ncccn23)c1	7	.	.	.	.	.	.	.
COC(=O)[C@]12C[C@H](CC(=O)NCCCCc3ccccc3)C(=O)N(Cc3ccccc3)C1=C[C@H](C(C)C)O[C@@H]2C1CC1	8	.	.	.	.	.	.	.
O=C(/C=C/c1ccccc1)Nc1scc(-c2ccccc2)c1C(=O)O	55*	0	0	-3	.	-2	33	6.0*
O=C(CSc1nnc(-c2ccccc2)n1-c1ccc(Cl)cc1)Nc1ccccc1-c1ccccc1	10	.	.	.	.	.	.	.
NC(=S)NNc1ccnc2cc(Cl)ccc12	2	-2	2	5	189	1	.	.
Cc1ccc2[nH]c(C)c(/C=N/Nc3nc4ccccc4s3)c2c1	65*	0	3	13	i	-1	47*	26*
CCCN1CCCCC(NC(=O)COCc2ccccc2)C1=O (stereo not drawn)	-3	.	.	.	.	.	.	.
COc1cc(C2C(C#N)=C(N)Oc3c2ccc2ccccc32)ccc1OCC(=O)Nc1cccc(C)c1 (stereo not drawn)	53*	2	-4	-9	119	-1	14	11*
O=C(O)CCCCN1C(=O)/C(=C\c2ccc(OCc3ccccc3)c(OCc3ccccc3)c2)SC1=S	6	2	-5	13	270	1	.	.
CCCCCCC(=O)n1ccc2ccc(-c3ccc4ccn(Cc5ccc(OC)cc5)c4c3)cc21	18	.	.	.	.	.	.	.
CN1C(=O)/C(=C/c2ccc(C(=O)Nc3ccc(O)cc3C(=O)O)cc2)SC1=S	55*	-3	-4	-4	611	2	94*	82*
NS(=O)(=O)c1ccc2c(c1)C1C=CCC1C(C1CC=CCC1)N2 (stereo not drawn)	62*	-2	-3	8	306	-1	26	14*
Cc1ccc(OCc2nnn(CC(=O)NS(=O)(=O)c3c(C)noc3C)c2-c2ccccc2)cc1	61*	2	.	.	.	2	67*	19*
Cc1ccc(S(=O)(=O)N2[C@@H](c3ccc(F)cc3)C(C(=O)O)=CC[C@H]2c2cccc(Cl)c2)cc1	8	3	9	1	413	12	.	.
Nc1[nH]c(C(=O)c2ccc(Cl)cc2)c(-c2ccc(Br)cc2)c1C(=O)c1c[nH]c2ccc(F)cc12	14	.	.	.	.	.	.	.
COC(=O)C(Cc1c[nH]c2ccccc12)NC(=O)c1cccs1 (stereo not drawn)	-1	2	3	12	329	-1	.	.
Cc1ccc(S(=O)(=O)N2[C@H](c3ccc(Cl)cc3)CC(=O)[C@@H]3CN(S(=O)(=O)c4ccccc4C)[C@H](c4ccc(Cl)cc4)C[C@@H]32)cc1	15	20	.	.	.	-1	.	.
O=C(O)/C=C/c1cn(-c2ccccc2)nc1-c1cc2ccccc2o1	67*	3	11	6	62	2	73*	26*	dCAG dye DR=i
O=C(Nc1ccc(Cl)cc1)c1cc2c(cc1O)[nH]c1ccccc12	91*	35	-2	29	67	21	85*	53*
CCSc1nnc(NC(=O)c2ccc(Br)s2)s1	3	-1	0	3	252	5	.	.

Screening results deposited in PubChem by several laboratories.
